In ChEMBL document CHEMBL1140994, “Ranking the selectivity of PubChem screening hits by activity-based protein profiling: MMP13 as a case study” (Bioorg Med Chem, 2009) one finds Activity and IC50 data, which are given here for two molecules.

Assay [1] has as its target Stromelysin-1 (Homo sapiens) (UniProt P08254). Briefly: Inhibition of human recombinant MMP3 at 200 uM by HxBPyne probe-based competitive activity based protein profiling assay in presence of 5 uM HxBpane competitor. In short, it runs like this: (§1)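 Recombinant enzyme at 0.5 μM final in mouse liver soluble proteome (1 mg protein/mL in PBS). HxBPyne probe cocktail 0.5 μM total final, with inhibitor 200 μM or DMSO. Preincubated 30 min on ice, then UV 365 nm for 1 h on ice. Rhodamine-azide click chemistry, 1 h RT in dark. SDS-PAGE with in-gel fluorescence; band intensity given as % of DMSO control.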

The target in assay [2] is T1, Neutrophil collagenase (Homo sapiens, UniProt P22894). The assay is described as follows: Inhibition of human recombinant MMP8 by fluorogenic substrate assay. In short, it runs like this: (§2)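 Enzyme (MMP8 6 nM, MMP9 2 nM, MMP13 1.5 nM final) preincubated with inhibitor 30 min in 50 mM HEPES pH 7.5, 10 mM CaCl2, 0.05% Brij-35, at RT. Mca-PLGL-Dpa-AR-NH2 added at 5 μM; fluorescence (ex 328/em 393 nm) read each minute for 10 min. Initial rates by linear least squares; IC50 from variable-slope sigmoidal fit. Triplicate; mean with 95% CI.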
Target sequence in this assay (P22894 whole entry): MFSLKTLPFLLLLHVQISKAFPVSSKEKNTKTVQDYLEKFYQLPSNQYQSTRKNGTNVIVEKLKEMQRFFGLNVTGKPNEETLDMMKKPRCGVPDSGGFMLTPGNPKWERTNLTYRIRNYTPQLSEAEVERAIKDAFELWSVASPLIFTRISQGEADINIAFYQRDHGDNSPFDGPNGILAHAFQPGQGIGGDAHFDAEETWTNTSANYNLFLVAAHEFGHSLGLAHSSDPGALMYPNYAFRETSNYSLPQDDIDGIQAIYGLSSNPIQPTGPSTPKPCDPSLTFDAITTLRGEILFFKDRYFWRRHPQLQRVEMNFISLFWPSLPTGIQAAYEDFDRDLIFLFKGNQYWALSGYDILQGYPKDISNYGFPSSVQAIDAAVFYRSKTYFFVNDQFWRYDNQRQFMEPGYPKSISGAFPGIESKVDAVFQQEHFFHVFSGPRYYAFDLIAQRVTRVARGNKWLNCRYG

The target of assay [3] is Matrix metalloproteinase-24 (Homo sapiens) (UniProt Q9Y5R2). The assay is described as follows: Inhibition of human recombinant MMP24 at 200 uM by HxBPyne probe-based competitive activity based protein profiling assay in presence of 5 uM HxBpane competitor. In a few lines:
as §1

The target of assay [4] is Matrix metalloproteinase-15 (Homo sapiens) (UniProt P51511). The assay is described as follows: Inhibition of human recombinant MMP15 at 200 uM by HxBPyne probe-based competitive activity based protein profiling assay in presence of 5 uM HxBpane competitor. In a few lines:
as §1

For assay [5], the target named is Matrix metalloproteinase-14 (Homo sapiens) (UniProt P50281). Briefly: Inhibition of human recombinant MMP14 at 200 uM by HxBPyne probe-based competitive activity based protein profiling assay in presence of 5 uM HxBpane competitor. In a few lines:
as §1

In assay [6] the target is T2, Collagenase 3 (Homo sapiens, UniProt P45452). Briefly: Inhibition of human recombinant MMP13 by fluorogenic substrate assay.
The target in assay [7] is T3, Matrix metalloproteinase-9 (Homo sapiens, UniProt P14780). The assay is described as follows: Inhibition of human recombinant MMP9 by fluorogenic substrate assay. In a few lines:
as §2

The target in assay [8] is T1, Neutrophil collagenase. Briefly: Inhibition of human recombinant MMP8 at 200 uM by HxBPyne probe-based competitive activity based protein profiling assay in presence of 5 uM HxBpane competitor. In a few lines:
as §1
Target sequence in this assay (P22894 101-467 limits assumed): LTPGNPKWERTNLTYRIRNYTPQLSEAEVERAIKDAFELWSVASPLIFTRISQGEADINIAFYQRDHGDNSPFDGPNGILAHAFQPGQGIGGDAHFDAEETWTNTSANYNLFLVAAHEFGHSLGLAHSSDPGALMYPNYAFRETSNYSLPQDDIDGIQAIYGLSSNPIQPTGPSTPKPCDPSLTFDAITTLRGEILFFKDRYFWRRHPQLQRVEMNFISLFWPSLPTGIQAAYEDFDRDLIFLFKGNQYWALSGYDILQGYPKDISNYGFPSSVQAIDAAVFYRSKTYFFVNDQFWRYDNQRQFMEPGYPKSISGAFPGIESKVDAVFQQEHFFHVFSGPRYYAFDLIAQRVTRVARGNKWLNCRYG

Assay [9] deals with Macrophage metalloelastase (Homo sapiens) (UniProt P39900). The assay is described as follows: Inhibition of human recombinant MMP12 at 200 uM by HxBPyne probe-based competitive activity based protein profiling assay in presence of 5 uM HxBpane competitor. In a few lines:
as §1

For assay [10], the target named is T2, Collagenase 3. The assay is described as follows: Inhibition of human recombinant MMP13 by HxBPyne probe-based competitive activity based protein profiling assay.
The target in assay [11] is 72 kDa type IV collagenase (Homo sapiens) (UniProt P08253). The assay is described as follows: Inhibition of human recombinant MMP2 at 200 uM by HxBPyne probe-based competitive activity based protein profiling assay in presence of 5 uM HxBpane competitor. In short, it runs like this:
as §1

For assay [12], the target named is T4, Stromelysin-3 (Homo sapiens) (UniProt P24347).
T4 sequence (whole entry): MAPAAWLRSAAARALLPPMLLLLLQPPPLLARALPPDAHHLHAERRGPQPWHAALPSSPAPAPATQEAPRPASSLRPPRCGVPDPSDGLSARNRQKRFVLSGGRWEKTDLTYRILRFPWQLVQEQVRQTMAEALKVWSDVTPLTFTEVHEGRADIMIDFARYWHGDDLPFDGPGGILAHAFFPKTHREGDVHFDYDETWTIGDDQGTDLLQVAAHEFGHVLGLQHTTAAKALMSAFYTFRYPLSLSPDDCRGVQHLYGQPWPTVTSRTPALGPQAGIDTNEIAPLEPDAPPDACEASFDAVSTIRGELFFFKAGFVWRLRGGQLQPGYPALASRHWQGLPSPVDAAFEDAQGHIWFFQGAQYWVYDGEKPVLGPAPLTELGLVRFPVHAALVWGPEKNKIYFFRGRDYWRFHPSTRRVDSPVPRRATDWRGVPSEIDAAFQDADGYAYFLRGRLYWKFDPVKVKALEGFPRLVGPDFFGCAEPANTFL
The assay is described as follows: Inhibition of human recombinant MMP11 at 200 uM by HxBPyne probe-based competitive activity based protein profiling assay in presence of 5 uM HxBpane competitor. In a few lines: as §1

For assay [13], the target named is Stromelysin-2 (Homo sapiens) (UniProt P09238). Briefly: Inhibition of human recombinant MMP10 at 200 uM by HxBPyne probe-based competitive activity based protein profiling assay in presence of 5 uM HxBpane competitor. In a few lines: as §1
For assay [14], the target named is T5, A disintegrin and metalloproteinase with thrombospondin motifs 5 (Homo sapiens) (UniProt Q9UNA0).
T5 sequence (whole entry): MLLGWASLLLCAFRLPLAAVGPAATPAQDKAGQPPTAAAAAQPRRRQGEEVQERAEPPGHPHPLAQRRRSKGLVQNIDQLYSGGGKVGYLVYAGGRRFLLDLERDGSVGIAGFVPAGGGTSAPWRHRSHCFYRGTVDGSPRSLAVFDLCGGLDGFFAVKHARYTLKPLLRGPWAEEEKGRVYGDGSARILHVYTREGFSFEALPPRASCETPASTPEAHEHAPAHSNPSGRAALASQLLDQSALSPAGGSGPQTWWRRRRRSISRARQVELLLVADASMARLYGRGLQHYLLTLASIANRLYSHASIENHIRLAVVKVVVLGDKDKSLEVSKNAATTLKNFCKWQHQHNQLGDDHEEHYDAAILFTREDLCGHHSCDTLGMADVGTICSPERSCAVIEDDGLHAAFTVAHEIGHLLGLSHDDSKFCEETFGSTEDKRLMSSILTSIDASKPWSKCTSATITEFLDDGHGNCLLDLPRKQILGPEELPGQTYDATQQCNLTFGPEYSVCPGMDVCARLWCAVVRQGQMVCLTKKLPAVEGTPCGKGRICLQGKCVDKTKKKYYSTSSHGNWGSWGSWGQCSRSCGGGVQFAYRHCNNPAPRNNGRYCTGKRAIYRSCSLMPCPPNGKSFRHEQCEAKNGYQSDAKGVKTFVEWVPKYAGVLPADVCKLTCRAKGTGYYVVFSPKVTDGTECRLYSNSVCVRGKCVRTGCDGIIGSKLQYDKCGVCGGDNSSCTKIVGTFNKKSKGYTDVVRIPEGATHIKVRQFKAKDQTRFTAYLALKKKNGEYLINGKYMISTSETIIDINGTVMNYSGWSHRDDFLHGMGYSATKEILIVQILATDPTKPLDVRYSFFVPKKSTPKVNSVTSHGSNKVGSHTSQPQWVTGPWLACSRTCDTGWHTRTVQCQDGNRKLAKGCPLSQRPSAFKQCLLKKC
Briefly: Inhibition of human recombinant ADAMTS5 at 200 uM by HxBPyne probe-based competitive activity based protein profiling assay in presence of 5 uM HxBpane competitor. In a few lines: as §1

Assay [15] deals with Matrix metalloproteinase-16 (Homo sapiens) (UniProt P51512). Briefly: Inhibition of human recombinant MMP16 at 200 uM by HxBPyne probe-based competitive activity based protein profiling assay in presence of 5 uM HxBpane competitor. In short, it runs like this: as §1
The target in assay [16] is T3, Matrix metalloproteinase-9. Briefly: Inhibition of human recombinant MMP9 at 200 uM by HxBP-Rh probe-based competitive activity based protein profiling assay in presence of 200 uM HxBP-alkyne. In a few lines: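 Enzyme 0.5 μM final, in PBS (ADAMTS4, neprilysin) or in 1 mg/mL mouse liver soluble proteome (MMP9). HxBP-Rh probe 0.5 μM final with 200 μM inhibitor or DMSO. Preincubated 30 min on ice, UV 365 nm 1 h on ice. Deglycosylated with PNGase F, then SDS-PAGE with fluorescence scanning. Activity given relative to DMSO control.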

The target in assay [17] is T6, Disintegrin and metalloproteinase domain-containing protein 8 (Homo sapiens) (UniProt P78325).
T6 sequence (whole entry): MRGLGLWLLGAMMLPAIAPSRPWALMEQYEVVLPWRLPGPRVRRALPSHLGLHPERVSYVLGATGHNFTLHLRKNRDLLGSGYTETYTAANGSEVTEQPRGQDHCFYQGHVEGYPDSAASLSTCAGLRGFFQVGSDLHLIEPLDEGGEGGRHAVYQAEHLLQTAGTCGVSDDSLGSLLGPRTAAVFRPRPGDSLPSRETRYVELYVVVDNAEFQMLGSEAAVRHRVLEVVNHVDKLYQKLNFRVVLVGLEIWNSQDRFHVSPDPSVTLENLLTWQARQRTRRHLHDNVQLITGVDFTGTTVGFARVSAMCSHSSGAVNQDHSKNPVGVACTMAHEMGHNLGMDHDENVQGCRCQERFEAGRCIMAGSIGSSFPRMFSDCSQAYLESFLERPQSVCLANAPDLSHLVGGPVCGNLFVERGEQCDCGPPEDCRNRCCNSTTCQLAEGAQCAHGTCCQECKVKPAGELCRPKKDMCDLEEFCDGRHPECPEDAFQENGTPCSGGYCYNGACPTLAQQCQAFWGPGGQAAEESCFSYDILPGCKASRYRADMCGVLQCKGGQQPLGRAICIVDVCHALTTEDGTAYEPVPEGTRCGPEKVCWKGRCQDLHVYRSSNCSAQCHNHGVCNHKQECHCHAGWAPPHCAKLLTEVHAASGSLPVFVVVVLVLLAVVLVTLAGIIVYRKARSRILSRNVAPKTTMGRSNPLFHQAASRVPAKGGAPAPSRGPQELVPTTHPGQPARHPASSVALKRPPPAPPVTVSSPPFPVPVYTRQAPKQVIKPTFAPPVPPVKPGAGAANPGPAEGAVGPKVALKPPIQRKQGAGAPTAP
Briefly: Inhibition of human recombinant ADAM8 at 200 uM by HxBPyne probe-based competitive activity based protein profiling assay in presence of 5 uM HxBpane competitor. In a few lines: as §1

SMILES strings stand for the structures. The source made the active and inactive calls. The rule behind the calls is not given here.

T3 sequence (P14780 whole entry): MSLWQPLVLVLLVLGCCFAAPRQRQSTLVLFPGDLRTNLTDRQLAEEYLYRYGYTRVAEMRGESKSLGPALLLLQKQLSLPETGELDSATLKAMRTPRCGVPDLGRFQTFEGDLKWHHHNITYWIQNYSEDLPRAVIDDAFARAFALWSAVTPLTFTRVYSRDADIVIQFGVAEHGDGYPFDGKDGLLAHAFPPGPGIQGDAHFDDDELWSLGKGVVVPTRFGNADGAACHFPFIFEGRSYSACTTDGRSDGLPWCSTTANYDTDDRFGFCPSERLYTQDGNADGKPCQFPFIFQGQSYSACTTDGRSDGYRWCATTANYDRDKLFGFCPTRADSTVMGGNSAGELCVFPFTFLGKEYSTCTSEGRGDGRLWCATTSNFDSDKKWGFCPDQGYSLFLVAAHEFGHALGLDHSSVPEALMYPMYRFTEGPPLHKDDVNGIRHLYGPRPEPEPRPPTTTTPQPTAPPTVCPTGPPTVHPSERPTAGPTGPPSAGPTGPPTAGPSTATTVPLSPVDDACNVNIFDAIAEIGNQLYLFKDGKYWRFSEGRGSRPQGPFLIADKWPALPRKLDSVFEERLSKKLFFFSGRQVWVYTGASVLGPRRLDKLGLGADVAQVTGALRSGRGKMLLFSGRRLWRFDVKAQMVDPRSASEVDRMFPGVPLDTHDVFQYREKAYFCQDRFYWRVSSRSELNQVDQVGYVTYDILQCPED
Sequence of Stromelysin-2 (Homo sapiens) (P09238 99-476 limits assumed): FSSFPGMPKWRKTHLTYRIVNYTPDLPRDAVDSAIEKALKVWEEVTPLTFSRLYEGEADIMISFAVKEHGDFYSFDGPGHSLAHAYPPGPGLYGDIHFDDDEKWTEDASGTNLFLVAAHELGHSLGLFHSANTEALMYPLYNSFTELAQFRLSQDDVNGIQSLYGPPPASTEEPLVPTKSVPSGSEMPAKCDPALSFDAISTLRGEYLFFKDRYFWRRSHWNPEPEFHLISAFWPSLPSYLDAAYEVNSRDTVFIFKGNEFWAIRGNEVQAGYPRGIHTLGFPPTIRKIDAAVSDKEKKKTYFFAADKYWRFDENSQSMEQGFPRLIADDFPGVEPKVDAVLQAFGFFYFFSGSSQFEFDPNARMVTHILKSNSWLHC
Sequence of Stromelysin-1 (Homo sapiens) (P08254 100-477 limits assumed): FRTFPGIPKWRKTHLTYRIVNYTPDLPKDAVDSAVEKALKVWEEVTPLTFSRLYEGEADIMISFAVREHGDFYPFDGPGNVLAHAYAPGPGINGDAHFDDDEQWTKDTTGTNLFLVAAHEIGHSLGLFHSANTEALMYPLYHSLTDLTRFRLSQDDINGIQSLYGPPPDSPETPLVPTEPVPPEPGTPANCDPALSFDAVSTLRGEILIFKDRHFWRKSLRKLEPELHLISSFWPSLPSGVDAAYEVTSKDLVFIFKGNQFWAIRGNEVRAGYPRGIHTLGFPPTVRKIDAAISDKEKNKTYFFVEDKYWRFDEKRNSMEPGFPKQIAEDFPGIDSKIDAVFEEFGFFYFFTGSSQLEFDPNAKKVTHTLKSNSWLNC
Sequence of 72 kDa type IV collagenase (Homo sapiens) (P08253 110-660 limits assumed): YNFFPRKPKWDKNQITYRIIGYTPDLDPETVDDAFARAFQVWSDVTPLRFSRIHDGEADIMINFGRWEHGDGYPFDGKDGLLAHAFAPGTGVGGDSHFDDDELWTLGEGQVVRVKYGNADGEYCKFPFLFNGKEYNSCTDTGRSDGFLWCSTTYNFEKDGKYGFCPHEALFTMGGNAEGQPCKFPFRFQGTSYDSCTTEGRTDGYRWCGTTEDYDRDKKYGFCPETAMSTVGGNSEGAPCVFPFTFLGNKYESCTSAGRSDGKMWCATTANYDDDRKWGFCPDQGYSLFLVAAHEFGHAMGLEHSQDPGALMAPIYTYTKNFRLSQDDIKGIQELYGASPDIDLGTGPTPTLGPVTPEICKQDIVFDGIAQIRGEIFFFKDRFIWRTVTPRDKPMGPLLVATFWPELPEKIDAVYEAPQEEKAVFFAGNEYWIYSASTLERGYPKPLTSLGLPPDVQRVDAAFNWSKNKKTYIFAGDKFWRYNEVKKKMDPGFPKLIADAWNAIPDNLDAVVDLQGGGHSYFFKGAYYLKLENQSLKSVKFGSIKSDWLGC
Sequence of Macrophage metalloelastase (Homo sapiens) (P39900 106-470 limits assumed): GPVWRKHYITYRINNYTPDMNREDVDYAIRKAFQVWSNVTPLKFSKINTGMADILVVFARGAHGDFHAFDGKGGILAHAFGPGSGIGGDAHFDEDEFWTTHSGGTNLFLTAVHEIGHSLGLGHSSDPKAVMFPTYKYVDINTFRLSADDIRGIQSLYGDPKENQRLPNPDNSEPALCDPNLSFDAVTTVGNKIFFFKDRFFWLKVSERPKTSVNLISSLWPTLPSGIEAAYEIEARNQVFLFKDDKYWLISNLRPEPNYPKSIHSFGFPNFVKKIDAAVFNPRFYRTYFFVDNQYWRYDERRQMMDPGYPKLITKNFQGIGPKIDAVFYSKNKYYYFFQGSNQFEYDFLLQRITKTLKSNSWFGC
Sequence of Matrix metalloproteinase-16 (Homo sapiens) (P51512 whole entry): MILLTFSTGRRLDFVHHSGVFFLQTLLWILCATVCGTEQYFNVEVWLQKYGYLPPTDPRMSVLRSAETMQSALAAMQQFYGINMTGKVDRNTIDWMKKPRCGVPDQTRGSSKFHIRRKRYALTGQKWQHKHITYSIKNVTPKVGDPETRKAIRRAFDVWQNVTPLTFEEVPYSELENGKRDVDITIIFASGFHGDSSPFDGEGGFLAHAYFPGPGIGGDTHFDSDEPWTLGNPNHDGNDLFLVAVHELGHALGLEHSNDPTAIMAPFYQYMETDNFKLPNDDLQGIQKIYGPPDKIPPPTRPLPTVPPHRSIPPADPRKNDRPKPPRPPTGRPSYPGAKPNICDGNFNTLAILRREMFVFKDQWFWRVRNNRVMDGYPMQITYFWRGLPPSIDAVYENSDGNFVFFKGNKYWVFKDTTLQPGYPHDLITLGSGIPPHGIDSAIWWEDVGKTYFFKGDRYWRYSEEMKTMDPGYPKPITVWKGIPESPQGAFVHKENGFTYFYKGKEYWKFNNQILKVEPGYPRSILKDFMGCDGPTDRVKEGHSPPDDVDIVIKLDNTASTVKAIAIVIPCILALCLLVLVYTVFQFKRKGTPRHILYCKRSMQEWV
Sequence of Matrix metalloproteinase-24 (Homo sapiens) (Q9Y5R2 whole entry): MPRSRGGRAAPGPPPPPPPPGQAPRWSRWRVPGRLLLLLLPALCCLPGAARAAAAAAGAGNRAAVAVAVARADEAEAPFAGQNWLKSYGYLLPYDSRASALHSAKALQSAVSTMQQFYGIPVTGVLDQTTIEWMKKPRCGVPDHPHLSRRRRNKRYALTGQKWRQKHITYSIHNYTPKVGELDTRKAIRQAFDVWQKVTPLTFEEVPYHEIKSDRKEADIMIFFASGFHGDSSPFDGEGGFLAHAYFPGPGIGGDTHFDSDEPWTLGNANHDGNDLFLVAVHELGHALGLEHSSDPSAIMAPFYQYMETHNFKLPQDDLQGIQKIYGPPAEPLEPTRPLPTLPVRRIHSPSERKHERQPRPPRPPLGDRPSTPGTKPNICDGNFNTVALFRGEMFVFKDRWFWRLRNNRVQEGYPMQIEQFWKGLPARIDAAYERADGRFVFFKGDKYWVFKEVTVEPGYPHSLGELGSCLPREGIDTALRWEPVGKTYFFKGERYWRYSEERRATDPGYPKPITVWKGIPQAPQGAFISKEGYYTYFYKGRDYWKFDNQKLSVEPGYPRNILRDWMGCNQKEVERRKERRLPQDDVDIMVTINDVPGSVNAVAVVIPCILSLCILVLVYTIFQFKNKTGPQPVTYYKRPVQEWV

Usually IC50 stands for the point on the concentration scale where inhibition reaches its midpoint. On to `O=C(O)CCC(NS(=O)(=O)c1ccc(-c2ccccc2)cc1)C(=O)O` (stereo unspecified), for which the result in assay [1], in [3], in [4], in assay [5], in [8] and in [9] was Active. Further, the result in assay [11], in assay [12], in assay [13], in [14] and in [15] was Active. For the same molecule, the 50% inhibitory concentration (IC50) in assay [2] was determined as 24 nM; in assay [6], 280 nM; in assay [7] it was 14000 nM; in [10], 13000 nM.
Take `CCCCCCOc1ccc(C(CC(=O)O)C(N)=O)cc1` (stereo unspecified): the result in assay [1], in [16], in [8], in assay [9], in assay [11] and in assay [13] was Active. Moreover, the result in [17] was Active. Moreover, the IC50 in assay [2] stood at 670 nM; in assay [6] it was 1300 nM; in assay [7] it was 160 nM; in assay [10], 27000 nM.
